# Assay outcomes: PubChem BioAssay, The Scripps Research Institute Molecular Screening Center
# RORA inh: inhibitors of human nuclear receptor RORA. P35398. CHO-K1 Gal4-RORA LBD luciferase reporter, luminescence. inhibition, % at 10 µM. 65,000 compounds, 0.43% hits;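 active = inhibition above the mean of all tested compounds plus 3 SD, cut at about 52% in these data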;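 note: 0% = RORA-transfected cells with DMSO and 100% = mock-transfected cells lacking RORA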
# Target sequence (P35398 whole entry, looked up, the tested form may be a part): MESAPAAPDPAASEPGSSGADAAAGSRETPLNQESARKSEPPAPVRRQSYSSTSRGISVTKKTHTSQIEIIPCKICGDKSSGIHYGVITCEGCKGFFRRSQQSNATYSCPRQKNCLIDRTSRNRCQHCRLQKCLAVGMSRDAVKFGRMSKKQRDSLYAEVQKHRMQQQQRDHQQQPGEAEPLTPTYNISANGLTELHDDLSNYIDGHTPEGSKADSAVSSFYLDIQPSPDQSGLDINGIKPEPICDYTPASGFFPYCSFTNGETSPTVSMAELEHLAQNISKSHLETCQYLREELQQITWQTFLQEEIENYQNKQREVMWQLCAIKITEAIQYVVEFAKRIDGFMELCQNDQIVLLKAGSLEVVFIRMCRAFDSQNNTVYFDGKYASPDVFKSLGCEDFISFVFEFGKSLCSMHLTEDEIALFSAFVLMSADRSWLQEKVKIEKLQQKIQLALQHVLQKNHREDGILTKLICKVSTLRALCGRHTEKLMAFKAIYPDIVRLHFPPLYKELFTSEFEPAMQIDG
#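 Test system – CHO-K1 Gal4-RORA LBD luciferase reporter cells · Schedule – 20 h at 37 °C · Signal – luminescence from basal luciferase reporter expression · Measure – percent inhibition of basal reporter luminescence, control-normalized · Control set – -RORA mock-transfected DMSO wells 100%, +RORA DMSO wells 0%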
# Numbers without * were called inactive. The sample as a whole holds a higher share of hits than the screen did.
SMILES,RORA inh
c1ccc(-n2ncc3c(N4CCCCC4)ncnc32)cc1,62*
COC(=O)[C@H](C)NC(=O)Nc1ccccc1F,-3
CC1CC(C)CN(c2ncnc3c2cnn3-c2ccc(Cl)cc2)C1 (stereo not drawn),-54
COC(=O)CSc1nnc(-c2cnccn2)n1C,12
Cn1nnc(NC(=O)CSc2ccc(Cl)cc2)n1,-10
COC(=O)c1sc(NC(=O)c2ccoc2C)nc1C,-8
CCOC(=O)c1cc2occc2n1CC(=O)N1CCOCC1,-11
COc1cccc(NC(=O)Cn2c(SCC(=O)N3CCOCC3)nc3ccccc32)c1,-17
COc1cc(OC)cc(-c2cc3nc(C)c(CCC(=O)O)c(C)n3n2)c1,77*
Cc1ccc2[nH]c3c(N4CCN(Cc5ccc6c(c5)OCO6)CC4)ncnc3c2c1,82*
Cn1ncc(Br)c1C(=O)Nc1ccc(Cl)cn1,7
c1ccc(OCCCn2nnc(-c3ccc(N4CCOCC4)cc3)n2)cc1,-4
CCN1CCN(CCNC(=O)c2ccc(CS(=O)(=O)c3c(Cl)cccc3Cl)o2)CC1,6
COc1ccc(NC(=O)CN(C)S(=O)(=O)c2cccs2)cc1,-51
Cc1ccc2c(CN3CCN(S(=O)(=O)c4ccc5c(c4)OCCO5)CC3)cc(=O)oc2c1C,6
C=CCSc1nnc(NC(=O)CSc2ccccn2)s1,22
CCN(CC)C(=O)Oc1ccc2c(=O)c(-c3ccccc3)coc2c1,-82
COc1cc(CSc2nnnn2-c2ccc(C)cc2)cc(OC)c1OC,72*
CCc1ccc(-c2cn3nc(C)c(C)nc3n2)cc1,86*
Cc1cc(OCC(=O)N2CCOCC2)c(C(C)C)cc1Cl,3
COc1ccc(CCNc2ncnc3c2oc2ccccc23)cc1OC,84*
COc1ccc(Cc2nnc(NC(=O)Cc3cccs3)s2)cc1OC,-5
CCn1c(-c2ccc(N(C)C)cc2)nc2ccccc21,-88
CCC(C(=O)Nc1ncn[nH]1)(C(F)(F)F)C(F)(F)F,21
Cc1cc(C)c2c(N=CN(C)C)c(C(=O)N3CCN(c4ncccn4)CC3)sc2n1,-21
SMILES,RORA inh
COc1ccc(N/C=C2\CCOC2=O)cc1,30
CCn1c(SCC(=O)c2c(N)n(C)c(=O)n(C)c2=O)nc2sc(C)c(C)c2c1=O,13
COc1cccc(NC2CC(=O)N(CCc3ccccc3)C2=O)c1 (stereo not drawn),3
O=C(N1CCN(Cc2ccc3c(c2)OCO3)CC1)C12CC3CC(CC(C3)C1)C2,8
COc1ccc(-c2nnc(N)s2)cc1,-50
CC(=O)CC1OC(=O)C(Br)=C1NCc1ccccc1 (stereo not drawn),63*
O=C(NCc1ccco1)c1ccc2c(c1)C(=O)N(Cc1ccccc1)C2=O,-5
Cc1nc(C)c(-c2csc(NCc3ccco3)n2)s1,-40
Cc1noc(C(=O)Nc2ccc3c(c2)OCO3)c1Cl,-65
COc1ccc2[nH]c(C)c(CN3CCC(C)CC3)c(=O)c2c1,1
Clc1cccc(CSc2nnc(-c3cccnc3)n2Cc2ccco2)c1,-9
CCCn1nnc(NC(=O)c2cccc(OCC)c2)n1,-52
COC(=O)/C=C(\C)NC(=O)c1ccccc1Cl,-8
NC(=O)c1ccccc1N=Cc1ccccn1,24
CC1CCN(c2nc3c(c(=O)n(C)c(=O)n3C)n2Cc2ccccc2)CC1,-14
COc1ccc(C(=O)Nc2ccc(C)cn2)c(OC)c1,78*
COc1ccc2oc(=O)c(C(=O)N3CCc4ccccc43)cc2c1,11
CC(=O)c1cc2c(cc1NC(=O)CN1CCN(c3cccc(C(F)(F)F)c3)CC1)OCO2,12
Cc1c(C(=O)N2CCOCC2)sc2nc(-c3ccccc3)cn12,-58
O=C(NCc1ccccc1)c1cc(-n2cnnc2)ccc1Cl,10
COc1ccccc1OCc1ccc(C(=O)NCc2ccco2)o1,10
COc1ccc(Oc2ccc(S(=O)(=O)N3CCCCC3)cc2S(=O)(=O)N2CCCCC2)cc1,9
CCSc1nnc(-c2ccc(OC)cc2)o1,-90
O=C(CCC1COc2ccccc2O1)Nc1ncccc1O (stereo not drawn),-11
CC1(C)OC(=O)C(=CNc2cccc(C(=O)O)c2)C(=O)O1,14
SMILES,RORA inh
O=C(c1ccc(Cl)cc1)N1CCCCC(Sc2nnc(-c3ccc4c(c3)OCO4)o2)C1=O (stereo not drawn),76*
Fc1cccc(NCc2ccoc2)c1,2
CC(C)Cn1c(N)c(C(=O)CSc2ccc3c(c2)OCCO3)c(=O)n(C)c1=O,78*
COc1ccc(/C(O)=C2/C(=O)C(=O)N(CCN(C)C)C2c2ccc(F)cc2)cc1Cl (stereo not drawn),1
O=C(Nc1cccc(Br)c1)c1cc2ccccc2o1,-71
CC(=O)Nc1ccccc1OCC(=O)c1ccc2c(c1)OCO2,-65
CCOC(=O)C(Cc1c(F)cccc1F)(NC(C)=O)C(=O)OCC,-6
O=C(Nc1nc2ccccc2[nH]1)c1ccc(F)cc1,54*
Oc1oc(-c2ccccc2)nc1C=NCc1ccncc1,-1
COCCCn1c(SCC(=O)NC2CCCC2)nnc1-c1ccco1,-1
COc1ccc(Oc2c(-c3ccc(O)cc3O)n[nH]c2C)cc1,6
CCOC(=O)N1CCC(NC(=O)C2CCCN(Cc3nc(-c4cccc(Cl)c4)oc3C)C2)CC1 (stereo not drawn),63*
CN(CCc1ccccn1)S(=O)(=O)c1ccc(F)cc1,-34
COc1ccc(-c2nc(CNS(=O)(=O)c3cc(OC)ccc3OC)cs2)cc1,2
O=C(Nc1ccc(Cl)cc1)c1ccc2c(c1)OCO2,-9
Cc1ccc(-c2ccc(=O)n(CC(=O)NCCN3C(C)CCCC3C)n2)cc1 (stereo not drawn),4
CCOC(=O)c1c(N)sc(C(=O)Nc2ccc3c(c2)OCO3)c1C,54*
CC(C)n1c(SCC(=O)NCc2ccco2)nc2c1c(=O)n(C)c(=O)n2C,4
CC1(c2ccc(OC(F)F)cc2)NC(=O)N(CC(=O)NC2CCCCC2)C1=O (stereo not drawn),20
Cc1cccc(-n2ncc3c(NCc4ccccc4)ncnc32)c1,-78
C=CCOc1nc2c(c(=O)n(C)c(=O)n2C)n1Cc1ccc(Cl)cc1,58*
O=c1cnnc(SCCc2ccccc2)[nH]1,-21
COc1ccc(-c2noc(CCCC(=O)O)n2)cc1,68*
Cc1cc(C(=O)Nc2nc3c(s2)CCCC3)cs1,22
CCNC(=O)CCCOc1ccc(Cl)cc1Cl,5
SMILES,RORA inh
CCCCC1CC(CSc2ncn[nH]2)OC1=O (stereo not drawn),-8
c1ccc(-c2nnc(N3CCN(c4ccccn4)CC3)c3ccccc23)cc1,-5
COc1ccc(-c2nnc(SCC(=O)NC(C)C)n2CC2CCCO2)cc1OC (stereo not drawn),-15
CCN1C(=O)NC(c2cccnc2)C(C(=O)OC)=C1C (stereo not drawn),15
Cc1ccc(-c2nc3nc4ccccc4nc3n2Cc2ccco2)cc1,68*
COc1ccc2c(c1OC)C(=O)N1C2SC[C@H]1C(=O)NC1CC(C)(C)NC(C)(C)C1 (stereo partly drawn),8
O=S(=O)(NC1CCCCCC1)c1cccc2cccnc12,17
O=C(c1ccc2c(c1)OCO2)N1CCCN(C(=O)c2ccc3c(c2)OCO3)CC1,5
CC1(C)CC(=O)c2cnc(NC(=O)C3CCCC3)nc2C1,-7
CCOc1ccc(-c2nc(CSCC(=O)NCCN3CCOCC3)c(C)o2)cc1,71*
O=C(Cc1ccc2cccnc2c1)c1ccc(O)cc1O,-60
